SENP1 inh: human SENP1 catalytic domain inhibitors, primary screen, biochemical, FRET, uHTS; recombinant SENP1 catalytic domain, CyPet-SUMO1-YPet FRET cleavage; inhibition, % at 10 µM; 360,000 compounds, 0.21% hits;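 active = inhibition at least 30% at 10 µM, raw YFP signal under a set limit, fluorescence ratio 0.5 to 1.5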;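 also: 0% = enzyme with DMSO and 100% = no enzyme wells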
Target sequence (Q9P0U3 419-644 limits assumed): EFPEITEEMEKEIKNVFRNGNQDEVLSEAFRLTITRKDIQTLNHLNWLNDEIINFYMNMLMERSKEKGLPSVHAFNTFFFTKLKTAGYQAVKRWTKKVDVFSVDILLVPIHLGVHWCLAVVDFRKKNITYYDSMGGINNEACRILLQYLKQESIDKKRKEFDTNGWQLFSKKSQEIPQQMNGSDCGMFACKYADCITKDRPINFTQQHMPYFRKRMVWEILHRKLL
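Controls: no-enzyme wells low, DMSO-plus-enzyme wells high control. Test system: human recombinant His6-tagged SENP1 catalytic domain enzyme. Reagent: SFCypet-SUMO1-SFYpet FRET protein substrate, 25 nM final. Doses: one dose per compound, 10 µM, 0.5% DMSO. Detection: FRET, CFP and YFP emission. Timing: 50 min reaction at room temperature.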
NR3A LBD binder: binders of NR3A ligand-binding domain, primary screen, biophysical, differential scanning fluorimetry, uHTS; NR3A LBD differential scanning fluorimetry, Tm shift; 0% = protein alone, 100% = glycine-bound protein; Tm shift relative to glycine control, % at 25 µM; 340,000 compounds, 2.5% hits; AID 1259313, 2017;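 active = melting temperature shift of at least 10% of the positive control shift, at one fixed dose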
EBI2 block: EBI2 receptor antagonists, beta-arrestin recruitment, primary screen, cell-based, luminescence, 7a,25-OHC stimulation, uHTS | 7a,25-OHC stimulated | inhibition, % at 5 µM | 360,000 compounds, 0.81% hits | AID 651636, 2012; in the data active = inhibition above about 38%;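 also: enzyme fragment complementation signal reports receptor beta-arrestin coupling in cells; 0% = agonist plus DMSO wells and 100% = wells without agonist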
Target sequence (P32249 whole entry, looked up, the tested form may be a part): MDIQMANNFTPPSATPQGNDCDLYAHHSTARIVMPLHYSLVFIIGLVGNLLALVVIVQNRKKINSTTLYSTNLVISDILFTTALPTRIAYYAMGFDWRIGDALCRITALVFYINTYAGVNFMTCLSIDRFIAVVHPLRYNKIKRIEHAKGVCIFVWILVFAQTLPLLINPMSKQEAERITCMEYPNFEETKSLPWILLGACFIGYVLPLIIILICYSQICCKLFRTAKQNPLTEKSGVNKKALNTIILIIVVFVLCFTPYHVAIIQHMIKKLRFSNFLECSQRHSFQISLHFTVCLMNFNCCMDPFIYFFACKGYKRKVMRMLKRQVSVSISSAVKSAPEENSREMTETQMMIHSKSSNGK
MPTP block: mitochondrial permeability transition pore inhibitors, primary screen, biochemical, isolated mouse mitochondria, absorbance; Ca2+ swelling absorbance, 30 min; inhibition, % at 10 µM; 360,000 compounds, 1.4% hits; AID 602449, 2012;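 active = inhibition of 50% or more, scaled per plate between neutral and stimulator controls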;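 also: 0% = DMSO wells given calcium and 100% = 1 mM EGTA wells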
Rh123 counter: fluorescence retest of MPTP screen hits in isolated mitochondria, single concentration | shares compounds with MPTP block | membrane potential, Rhodamine 123 fluorescence | inhibition, % at 10 µM | 5,000 compounds, 78% hits | AID 624504, 2012; in the data active = inhibition above about 22%;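 also: 0% = DMSO vehicle and 100% = positive control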
MPTP swell DR: mitochondrial permeability transition pore inhibitors, dose response, biochemical, absorbance, uHTS hits | IC50, µM | shares compounds with MPTP block | isolated mitochondria swelling | AID 651561, 2012 | 780 compounds, 58% hits; in the data active = IC50 below about 20 µM
MPTP cs DR: fluorescent counter-screen in isolated mitochondria, dose response, counter-screen for MPTP inhibitor project, biochemical, fluorescence, uHTS hits; AID 651564, 2012; IC50, µM; isolated mitochondria counterscreen, fluorescence read-out; shares compounds with MPTP block; 780 compounds, 49% hits; in the data active = IC50 below about 80 µM
An asterisk follows results filed as active; i = inactive; / = not tested or not shown. This is a sample that favours compounds with a hit; in the whole collection about 4.4% have one here.

SMILES | SENP1 inh | NR3A LBD binder | EBI2 block | MPTP block | Rh123 counter | others
O=C(NCC1CCCO1)c1ccc2c(=O)n(CC3CCCO3)c(SCC(=O)N3CCCC3)nc2c1 (stereo not drawn) | -1.4 | -2.0 | 5.2 | 1.6 | /
CCn1c(=O)c2sccc2n(Cc2ccccc2)c1=O | -0.2 | 0.5 | -1.3 | -0.1 | /
Cc1ccc(C(=O)CCC(=O)OCC(=O)N(C)c2c(N)n(Cc3ccccc3)c(=O)[nH]c2=O)cc1 | 1.4 | 1.0 | 0.2 | -3.2 | /
OC(COc1ccc(Cl)cc1)CN1C2=NCCCN2c2ccccc21 (stereo not drawn) | -0.2 | 0.8 | 13.2 | 70.2* | -7.1 | MPTP swell DR=18.5*;MPTP cs DR=>80
COc1ccc(NS(=O)(=O)c2ccc(N3CCCC3)c(NC(=S)Nc3ccc(SC(F)F)cc3)c2)cc1 | 0.1 | 11.8* | 11.7 | 64.2* | 81.2*
CSC1=NC(C)N2C(SC)=NC(C)N12 (stereo not drawn) | -0.6 | 0.4 | -6.1 | 2.3 | /
NCCCC[C@@H](C(=O)NCCCCCCCCCCC(=O)N1CCNCC1)n1cc(CCCC(=O)O)nn1 | 1.0 | 3.0 | -4.0 | -0.6 | /
Cc1nc(N)sc1C(=O)N/N=C/c1ccccc1[N+](=O)[O-] | 0.4 | / | -2.3 | -0.8 | /
O=C(NC(=S)Nc1ccccc1Br)C1CCCC1 | 3.0 | -1.2 | 4.7 | -1.3 | /
Cc1ccc(CCNC(=O)CCSCc2ccc(Cl)cc2)cc1 | -0.6 | 0.2 | -3.7 | 10.4 | /
CC(C)(/C=N/NC(=O)CSCc1ccc(Cl)cc1)CCC#N | 1.1 | -0.3 | -10.7 | -1.6 | /
O=C(Nc1ccc(S(=O)(=O)N2CCOCC2)cc1)c1ccc([N+](=O)[O-])o1 | 2.5 | -2.2 | 4.4 | 2.5 | /
COc1ccc(NC(=O)Nc2cccc([N+](=O)[O-])c2)cc1Cl | 2.9 | 31.8* | 6.5 | 94.2* | 80.2*
O=C(NC(=S)Nc1nc(-c2ccc(Cl)cc2)cs1)c1cccs1 | -1.3 | -7.8 | 24.0 | 1.5 | /
O=C(Nc1ccc(F)cc1)Nc1ccc(N2CCCC2)c(S(=O)(=O)Nc2ccccc2Cl)c1 | -0.3 | 33.9* | 4.0 | 99.6* | 61.3*
O=C(Nc1cccnc1)Nc1ccc(F)c(Cl)c1 | 1.6 | 25.3* | -6.4 | 92.6* | 85.0*
O=C(Nc1ccc(N2CCCC2)c(S(=O)(=O)Nc2cccc(C(F)(F)F)c2)c1)c1cccs1 | 0.9 | 29.9* | 13.0 | 74.0* | 50.2*
CC(C)CN1CCN(Cc2cn(C)c3ccccc23)CC1CCO (stereo not drawn) | -0.5 | -0.2 | 1.5 | -0.2 | /
COc1ccc(N2C(=O)C3C(C2=O)C3(c2ccccc2)c2ccccc2)cc1 (stereo not drawn) | -0.3 | 3.7 | 29.5 | 6.2 | /
CC(=O)NC(C)(c1ccccc1)c1nc(-c2cccc3cccnc23)cs1 (stereo not drawn) | 0.2 | / | 1.0 | 0.4 | /
CC(=O)Nc1ccc(C(=O)OCC(=O)N(Cc2ccccc2)C(C)(C)C)cc1 | -1.3 | -0.3 | 1.5 | 3.8 | /
Cc1ccc2sc(N(CCCN(C)C)C(=O)c3ccc(S(=O)(=O)N4CCCCCC4)cc3)nc2c1C | 1.3 | 0.5 | 5.0 | 58.0* | -16.2 | MPTP swell DR=i;MPTP cs DR=63.9*
COc1ccc(NC(=O)CNc2cccc(C#N)c2)cc1Cl | -0.5 | 0.6 | 2.9 | -1.7 | /
Cc1csc2c(N3CCN(C(=O)c4ccc(C(C)(C)C)cc4)CC3)ncnc12 | -1.7 | -0.6 | 6.9 | 96.1* | 82.7*
Cc1ccc(C(=O)OCC(=O)NCc2cccc(Cl)c2)cc1S(=O)(=O)N1CCCCC1 | 0.3 | -5.3 | 7.3 | -2.5 | /
SMILES | SENP1 inh | NR3A LBD binder | EBI2 block | MPTP block | Rh123 counter | others
O=C1CC(SC(=Nc2ccccc2)Nc2ccccc2)C(=O)N1c1ccc(Cl)cc1 (stereo not drawn) | 0.9 | 9.3 | 4.5 | -10.7 | /
CN(C)CCOc1ncnc2c1oc1ccccc12 | 3.5 | -1.0 | -7.2 | -1.8 | /
O=C(NCC(=O)N1CCC2(CC1)NCCc1[nH]cnc12)c1ccccc1F | -3.0 | 1.5 | -4.7 | -1.2 | /
COc1cccc(Oc2ccc(N)cn2)c1 | -3.6 | -1.3 | 5.7 | 0.4 | /
Cc1ccc(Cl)cc1NC(=O)Nc1cccs1 | 0.4 | 19.7* | -6.0 | 87.2* | 85.5*
Cc1onc(-c2c(Cl)cccc2Cl)c1C(=O)NCc1ccco1 | 0.0 | 2.1 | -4.4 | 71.9* | 3.5 | MPTP swell DR=i;MPTP cs DR=>80
Cc1cc(Cl)c(S(=O)(=O)N2CCSCC2)cc1OCC(=O)NC1CCCCC1 | 0.5 | 1.5 | -3.9 | 85.8* | 85.2*
Cc1nnc(NC(=O)CSc2n[nH]c(-c3ccccc3C)n2)s1 | 3.4 | -2.3 | -10.1 | 95.6* | -7.8 | MPTP swell DR=>100;MPTP cs DR=>80
COc1ccc(N=C2NN=C(c3c(C)[nH]c4ccccc34)CS2)cc1 | -5.3 | -13.9 | 9.4 | 1.8 | /
Cc1ccc(Nc2cc(C)c3c(O)cccc3n2)cc1C | -2.0 | 2.9 | -1.0 | 72.5* | 54.1*
Cc1cc(Br)cc(Br)c1OCC(=O)NNC(=O)c1ccoc1C | 2.0 | 0.7 | 0.3 | 0.1 | /
Cc1ccccc1NS(=O)(=O)c1cc(C(=O)Nc2cccc([N+](=O)[O-])c2)ccc1C | 0.5 | 24.2* | 4.0 | 97.8* | 78.4*
Cn1c(=O)[nH]c(=O)c2c1nc(N1CCOCC1)n2CC(=O)c1ccccc1 | 1.0 | 0.6 | 1.8 | -1.1 | /
CCCNc1c(NC(=O)c2ccc3c(c2)OCO3)c(=O)oc2ccccc12 | 3.2 | -1.0 | -5.1 | -2.0 | /
O=C(/C=C/c1ccccc1)Nc1cccc(S(=O)(=O)Nc2ccccc2F)c1 | 1.0 | 4.9 | 30.9 | 50.9* | 55.7*
CCCSc1nnc(NC(=O)Nc2ccc(F)cc2)s1 | 0.6 | 2.2 | -30.0 | 85.8* | 98.5*
CCOc1cc(CNCc2ccncc2)cc(Br)c1OCc1ccccc1F | 0.4 | 5.1 | 22.0 | 61.2* | 75.7*
Cc1ccc(Oc2ccc(C(=O)NCc3ccncc3)cc2)cc1 | -1.8 | -6.3 | 14.4 | 88.5* | 74.9*

Assay outcomes: PubChem BioAssay, Sanford-Burnham Center for Chemical Genomics
